Reference: ChEMBL document CHEMBL4732051, “The discovery of potent small molecule activators of human STING” (Eur J Med Chem, 2021)
Active and inactive are the calls of the source. The rule behind the calls is not given here.

Experiments:
[1] = system: Stimulator of interferon genes protein (Homo sapiens), Q86WV6 [G230A,R293Q]; experiment: Activation of human STING AQ mutant expressed in HEK293T cells assessed as phosphorylation of IRF-3 at (Ser396) at 10 uM incubated for 2 hrs and measured by Western blot analysis; format: cell-based; conditions: filed as activator
Method in brief: (§1)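 HEK293T clones stably carrying each human STING variant, picked by blasticidin selection and limiting dilution. 5 x 10^5 cells were exposed to compound at 10μM for 2 h, lysed in RIPA with phosphatase and protease inhibitors, and 10 μg protein run on 10% SDS-PAGE. Immunoblots probed for pSTING (Ser366), pIRF3 (Ser396), total STING, IRF3 and actin, detected by ECL.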

[2] = system: Stimulator of interferon genes protein (Homo sapiens), Q86WV6 [UNDEFINED MUTATION]; experiment: Activation of human STING R232 in human MDA-MB-468 cells assessed as phosphorylation of IRF3 at (Ser396) at 10 uM incubated for 2 hrs and measured by Western blot analysis; format: cell-based; conditions: filed as activator
Method in brief: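 Tumor cell lines or human primary cells carrying endogenous STING variants; STING KO cells as control. 10µM for 2 h, then lysed in RIPA with phosphatase and protease inhibitors. 10 μg protein on 10% SDS-PAGE, blotted for pSTING (Ser366), pIRF3 (Ser396), STING, IRF3 and actin, ECL detection.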

[3] = system: Stimulator of interferon genes protein (Homo sapiens), Q86WV6 [G230A,R293Q]; experiment: Activation of human STING AQ mutant expressed in HEK293T cells assessed as phosphorylation at (Ser366) at 10 uM incubated for 2 hrs and measured by Western blot analysis; format: cell-based; conditions: filed as activator; method in brief: as §1
HEK293T [4] = experiment: Induction of STING H232 mutant (unknown origin) expressed in HEK293T cells assessed as increase in luciferase coupled ISG54-ISRE activity incubated for 18 hrs luciferase reporter gene assay; format: cell-based; conditions: Homo sapiens, filed as activator
[5] = AUC in BALB/c mouse at 5 mg/kg, iv measured up to 24 hrs by LC-MS/MS analysis; format: ADME, organism-based; set-up: route intravenous, dose 5 mg/kg, time <=24; conditions: in vivo
Method in brief: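 Overnight-fasted mice, n=3 per group, single dose by lateral tail vein (iv) or oral gavage (po). Retro-orbital blood under isoflurane at 2 min–24 h (iv) or 5 min–24 h (po). Plasma spun at 1500 x g, 15 min, 4 °C, stored -80 °C, then analysed by LCMS.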

[6] = molecular target: T1, Stimulator of interferon genes protein (Homo sapiens, UniProt Q86WV6); experiment: Activation of human STING in human PBMC cells assessed as induction of CCL20 expression at 10 uM measured by qt-PCR analysis; format: cell-based; conditions: filed as activator
Method in brief: (§2)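 2 x 10^5 freshly isolated human PBMC from healthy donors, separated on Histopaque, given a single compound concentration. Harvested early (6 hr) or late (20h). Cytokine mRNA read by qRT-PCR as relative normalized expression (fold) against vehicle-treated cells.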

HEK293T [7] = experiment: Induction of STING Q mutant (unknown origin) expressed in HEK293T cells assessed as increase in luciferase coupled ISG54-ISRE activity incubated for 18 hrs luciferase reporter gene assay; format: cell-based; conditions: Homo sapiens, filed as activator
[8] = molecular target: T1, Stimulator of interferon genes protein; experiment: Activation of human STING in human PBMC cells assessed as induction of IL6 expression at 10 uM measured by qt-PCR analysis; format: cell-based; conditions: filed as activator; method in brief: as §2

T1 sequence (Q86WV6 whole entry): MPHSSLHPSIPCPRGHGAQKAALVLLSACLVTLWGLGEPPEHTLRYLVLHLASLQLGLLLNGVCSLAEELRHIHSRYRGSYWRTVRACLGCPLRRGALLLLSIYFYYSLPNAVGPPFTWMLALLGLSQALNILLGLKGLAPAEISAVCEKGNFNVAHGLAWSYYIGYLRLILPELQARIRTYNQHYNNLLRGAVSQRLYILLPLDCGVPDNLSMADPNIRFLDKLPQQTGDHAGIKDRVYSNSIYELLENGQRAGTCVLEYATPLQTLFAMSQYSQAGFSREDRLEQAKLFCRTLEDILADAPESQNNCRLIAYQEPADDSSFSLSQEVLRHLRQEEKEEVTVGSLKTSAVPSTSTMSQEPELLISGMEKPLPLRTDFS
Sequence of Stimulator of interferon genes protein (Homo sapiens), Q86WV6 [G230A,R293Q] (Q86WV6 whole entry G230A/R293Q): as the sequence (Q86WV6 whole entry) above, with G230A, R293Q counted along it
Sequence of Stimulator of interferon genes protein (Homo sapiens), Q86WV6 [UNDEFINED MUTATION] (Q86WV6 whole entry, looked up, change not shown): as the sequence (Q86WV6 whole entry) above

- Activity [1]: Active
- Activity [2]: Active
- Activity [3]: Active
- AUC at 24 h [5]: 1220 ng·h/mL
Structure (SMILES): CC1(C)C(=O)N(Cc2c(F)cccc2Cl)c2cc(C(=O)NCc3c(F)cc(F)cc3F)ccc21
- Activity (HEK293T [4]): Active
- Activity [6]: Active
- Activity (HEK293T [7]): Active
- Activity [8]: Active
